Experimental data from the RNAGym collection of RNA variant scans (doi:10.1126/science.aae0568).
This sample holds only a part of the variants without activity.

B1: tRNA (parent)
chain: GUUCCGUUGGCGUAAUGGUAACGCGUCUCCCUCCUAAGGAGAAGACUGCGGGUUCGAGUCCCGUACGGAACG

Variants of: B1
Test: yeast fitness relative to wild type (ratio to wild type); higher = fitter; tRNA-Arg(CCU), competitive growth, 37 C, YPD
Summary of the method: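 Variants of the tRNA-Arg(CCU) gene were chemically synthesised with a 3% per-site mutation rate across 69 sites and placed at the native genomic locus in Saccharomyces cerevisiae. Six parallel replicates of the pooled strains were competed in YPD at 37°C for 24 hours, and gene amplicons from the start and end populations were read by 100-nucleotide paired-end sequencing. Darwinian fitness relative to wild type was derived from changes in genotype frequencies. Genotypes required ≥ 100 starting reads, and estimates < 0.5 were set to 0.5.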

| Variant | yeast fitness |
| --- | --- |
| GUUCCGUUGGCGUAGUGGUAACGCGUCUCGCUCCUACGGAGAAGACUGCGGGUUCGAGUCCCGUACGGAACG [A15G C30G A37C] | ≤ 0.5 |
| GUUCCGUUGGCGUAGUGGUAACGCGUCUCACUCCUAAGGAGAAGACUGCGGGUUCGAGCCCUGUACGUAACG [A15G C30A U59C C62U G68U] | ≤ 0.5 |
| GUUCCGUUGGCGUAGUGGUAACGCGUCUCACUCCUAAGGAGAAGACUGCGGGUUCGAGUCCCGUACGGAACG [A15G C30A] | 0.807 |
| GUUCCGUUGGCGUAGUGGUAACGCGUCUCUCUCCUAAGGAGAAGACUGCGGGUUCGAGUCCCGUACGGAACG [A15G C30U] | 0.894 |
| GUUCCGUUGGCGUAGUGGUAACGCGUCUCGCUCCUAAGGAGAAGACUGCGGGUUCGAGUCCCGUACGGAACG [A15G C30G] | 0.631 |
| GUUCCGUUGGCGUAGUGGUAACGCGUCUCCAUCCUAAGGAGAAGACUGCGGGUUCGAGUCCCGUAGGCAACG [A15G C31A C66G G68C] | 0.563 |
| GUUCCGUUGGCGUAGUGGUAACGCGUCUCGCUCCUACGGAGAAGACUGCGGGUUCGAGUCCCGUUGGGAACG [A15G C30G A37C A65U C66G] | ≤ 0.5 |
| GUUCCGUUGGCGUAGUGGUAACGCGUCUCCCUCCUAAGGAGAAGACUGCGGGUUUGAGCCCCGUCCGGAACG [A15G C55U U59C A65C] | ≤ 0.5 |
| GUUCCGUUGGCGUAGUGGUAACGCGUCUCUCUACUAAGGACAAGAUUCCGGGUUCGAGUCCCGUACGGAACG [A15G C30U C33A G41C C46U G48C] | 0.551 |
| GUUCCGUUGGCGUAGUGGUAACGCGUCUCCCUCCUAAGGAGAAGAUUGCGGGUUCGAGUCCCGUACGGCACG [A15G C46U A69C] | 0.835 |
| GUUCCGUUGGCGUAGUGGUAACGCGUCUCGCUCCUAAGGAGAAGACUGCGGGUUCGAGUCCCGUAUGGAACG [A15G C30G C66U] | ≤ 0.5 |
| GUUCCGUUGGCGUAGUGGUAACGCGUCUCCCUGCUAAGGAGAAGACUGCAGGUUCGAGUCCCGUACGGAACG [A15G C33G G50A] | ≤ 0.5 |
| GUUCCGUUGGCGUAGUGGUAACGCGUCUCCCUCCUAAGGAGAAGACUGCGGGUUUAAGUCCCGUACGGAACG [A15G C55U G56A] | 0.58 |
| GUUCCGUUGGCGUAGUGGUAACGCGUCUCCAUCCUAAGGAGAAGACUGCGGGUCCGAGUCCCGUACGGAACG [A15G C31A U54C] | ≤ 0.5 |
| GUUCCGUUGGCGUAGUGGUAACGCGUCUCGAUCCUAAGGAGAAGACUGCGGGUUCGAGUCCCGUACGGAACG [A15G C30G C31A] | ≤ 0.5 |
| GUUCCGUUGGCGUAGUGGUAACGCGUCUCCCUCCUAAGGAGAAGACUGCGGGUUCGAGUCCUGUACGGAUCG [A15G C62U A70U] | 0.73 |
| GUUCCGUUGGCGUAGUGGUAACGCGUCUCCAUCCUAAGGAGAAGACUGCGGGUUCGAGUCCCGUACGGAACG [A15G C31A] | 0.623 |
| GUUCCGUUGGCGUAGUGGUAACGCGUCUCCCUGCUAAGCAGAAGACUGCGGGUUCGAGUCCCGUACGGAACG [A15G C33G G39C] | ≤ 0.5 |
| GUUCCGUUGGCGUAGUGGUAACGCGUCUGCCUCCUAAGGAGAAGACUGCGGAUUCGAGUCCCGUAUGGAACG [A15G C29G G52A C66U] | 0.671 |

| Variant | yeast fitness |
| --- | --- |
| GUUCCGUUGGCGUAGUGGUAACGCGUCUCCUUCCUAAGGAGUAGACUGCGGGUUCGAGUCCCGUACGGAUCG [A15G C31U A42U A70U] | 0.602 |
| GUUCCGUUGGCGUAGUGGUAACGCGUCUCCCUCCUAAGGAGAAGACUGCGGGUUCGAGUCACGUACGGAACG [A15G C61A] | 0.589 |
| GUUCCGUUGGCGUAGUGGUAACGCGUCUCCCUCCUAAGGAGAAGACUGCGGGUUCGAGUCUCGUACGGAACG [A15G C61U] | 0.65 |
| GUUCCGUUGGCGUAGUGGUAACGCGUCUCCCUCCUAAGGAGAAGACUGCGGGUUCGAGUCGCGUACGGAACG [A15G C61G] | 0.698 |
| GUUCCGUUGGCGUAGUGGUAACGCGUCUCCCUUCUAAGGAGAAGACUGCGGGUUCGAGUCCCGUUCGGAACG [A15G C33U A65U] | 0.543 |
| GUUCCGUUGGCGUAGUGGUAACGCGUCUCCGUCCCAAGGAGAAGACUGCGGGUUCGUGUCCCGUACGGAACG [A15G C31G U35C A57U] | ≤ 0.5 |
| GUUCCGUUGGCGUAGUGGUAACGCGUCUCCCUCCUAAGGAGAAGACUGCGGGUUUGAGUCCCGUACGGAACG [A15G C55U] | 0.75 |
| GUUCCGUUGGCGUAGUGGUAACGCGUCUCCCUCCUAAGGAGAAGACUGCGGGUUGGAGUCCCGUACGGAACG [A15G C55G] | 0.641 |
| GUUCCGUUGGCGUAGUGGUAACGCGUCUCCGUCCUAAGGUGAAGACUGCGGGUUCGAGUCCCGUACGGAACG [A15G C31G A40U] | 0.586 |
| GUUCCGUUGGCGUAGUGGUAACGCGUCUCCCUCUUAAGGAGUAGACAGCGGGUUCGGGUCCCGUACGGAACG [A15G C34U A42U U47A A57G] | ≤ 0.5 |
| GUUCCGUUGGCGUAGUGGUAACGCGUCUCCCUCCUAAGGAGAAGAGUGCGGGUUUGAGUCCCGUACGGAACG [A15G C46G C55U] | ≤ 0.5 |
| GUUCCGUUGGCGUAGUGGUAACGCGUCUCCGUCCUAAGGAGAAGACUGCGGGUUCGAGUCCCGUAUGGAACG [A15G C31G C66U] | 0.601 |
| GUUCCGUUGGCGUAGUGGUAACGCGUCUCCGUCCCAAGGAGAAGACUGCGGGUUCGAGUCCCGUACGGAACG [A15G C31G U35C] | 0.531 |
| GUUCCGUUGGCGUAGUGGUAACGCGUCUCCAUCCUAAGGAGAAGACUGCGGGUUUGAGUCCCGUACGGAACG [A15G C31A C55U] | ≤ 0.5 |
| GUUCCGUUGGCGUAGUGGUAACGCGUCUCGCUCCUACGGAGAAGACUGUGGGUUCGAGUCCCAUACGGAACG [A15G C30G A37C C49U G63A] | ≤ 0.5 |
| GUUCCGUUGGCGUAGUGGUAACGCGUCUCCCUCCUAAGGAGAAGACUGUGGGUUCGAGUCCCGUACGGCACG [A15G C49U A69C] | 0.875 |
| GUUCCGUUGGCGUAGUGGUAACGCGUCUCCAUCCUAAGGACAAGACUGUGGGUUCGAGUCCCGUACGGAACG [A15G C31A G41C C49U] | ≤ 0.5 |
| GUUCCGUUGGCGUAGUGGUAACGCGUCUCCUUCCCAAGGAGAAGACUGCGGGUUCGAGUCCCGUACGGAACG [A15G C31U U35C] | 0.609 |
| GUUCCGUUGGCGUAGUGGUAACGCGUCUCCCUCCUAAGGAGAAGAUUGCGGGUUCGAGUCCCGUACGGAUCG [A15G C46U A70U] | 0.829 |
